Reference: ChEMBL document CHEMBL4513216, “Probing the Open Global Health Chemical Diversity Library for Multistage-Active Starting Points for Next-Generation Antimalarials” (ACS Infect Dis, 2020)

Assay: Toxicity liver stage against HepG2, at 10uM
Assay type: cell-based
Parameters: test concentration 10 uM, cell line HepG2-A16-CD81EGFP
Settings: human, HepG2-A16-CD81EGFP cells; read-out: INHIBITION
Method in brief: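 Uninfected HepG2-A16-CD81EGFP cells, 3 × 10^3 per well, 1536-well, plated on prespotted compound at 10 μM final, parasite-free screening media added to match infected plates; puromycin 10 μM positive, DMSO 0.5% negative; run in parallel with 48 h PbLuc assay at 37 °C, 5% CO2; viability by CellTiter-Glo luminescence, normalized to controls.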

| Structure (SMILES) | cytotoxicity at 10 µM |
| --- | --- |
| CC1(C)Oc2ccc(S(=O)(=O)NCCCn3ccnc3)cc2NC1=O | 14.5% |
| CN1CCC(N[C@@H]2CO[C@H](CNC(=O)c3cccs3)[C@H]2O)CC1 | -0.376% |
| CCN(CC)CC[C@H]1CN(C(=O)C2CCC2)CC[C@H]1CC(=O)O | 1.35% |
| COCCNC(=O)Cn1ccc2ccc(F)cc21 | 2.14% |
| CC(=O)Nc1ccc(OCc2noc(C(=O)N3CCCCC3)n2)cc1 | -3.68% |
| O=C(CCc1nc2cccnc2[nH]1)Nc1ccc2c(c1)OCC(=O)N2 | 6.78% |
| COc1ccccc1OCC(=O)NCC(O)(c1cccs1)C1CC1 (stereo unspecified) | -5% |
| COc1ccc(CN2Cc3[nH]nc(C(=O)N(C)C)c3C2)cc1 | -2.48% |
| COc1cc(N2C[C@H]3CN(CCN4CCCC4)C(=O)[C@H]3C2)ncn1 | 12.7% |
| c1cnc(NC[C@H]2OC[C@@H]3CCN(Cc4ccncc4)C[C@@H]32)nc1 | -4.61% |
| O=C(C1CCOC1)N1CCN(Cc2ccncc2)c2ncccc2C1 (stereo unspecified) | 0.617% |
| CC(C)CNC(=O)c1cc2c(s1)CCN2S(C)(=O)=O | -0.522% |
| O=S(=O)(NC1=NCN(CCc2cccs2)CN1)c1ccc(Cl)cc1 | -2.03% |
| O=C(COc1coc(CN2CCCC2)cc1=O)NCc1ccccc1Cl | -0.317% |
| O=S(=O)(Nc1cnn(C2CCOCC2)c1)c1c(F)cccc1F | 13.9% |
| O=C(CSC1CCc2ccccc2NC1=O)NCCO (stereo unspecified) | 5.52% |
| CC(C)CN1C[C@@H]2CN(C(=O)[C@H]3CCCO3)C[C@@H]2C1=O | 6.03% |
| CC[C@H]1NCCC[C@]12CCC(=O)N2Cc1ccncc1 | 6.29% |
| O=C(NCc1cnc2n1CCN(CC1CC1)CC2)C1CCC1 | -12.9% |
| COCCN1CCC2(CCN(Cc3nccs3)CC2)C1=O | -4.36% |
| CC(C)NC(=O)c1nn(C)c(NC(=O)Cc2ccccc2)c1F | -1.73% |
| CCn1nc(C)c2nc(C(C)C)nc(NCCOC)c21 | 6.3% |
| COCCC(=O)N1CCOCC(Cc2ccc3c(ccn3C)c2)C1 (stereo unspecified) | 6.66% |

| Structure (SMILES) | cytotoxicity at 10 µM |
| --- | --- |
| CC(C(N)=O)n1nc(-c2cccs2)cc(N)c1=O (stereo unspecified) | 6.44% |
| O=C(NCC1CCOCC1)c1cc(-c2ccncc2)c2cnccc2n1 | -0.762% |
| Cn1ccc(NC(=O)CN2CCC(Oc3cnccn3)CC2)n1 | 4.3% |
| CN1CCC(c2[nH]ncc2S(C)(=O)=O)CC1 | -7.06% |
| CCCC(=O)N1CCC(c2cc[nH]n2)C1 (stereo unspecified) | 1.2% |
| Cc1cnc(C(=O)N(C)[C@@H]2CCC[C@@H](Oc3ccccc3)[C@@H]2O)cn1 | -15.3% |
| CNC(=O)c1ccc(C2CCCN(C(=O)c3c(C)noc3C)C2)nc1 (stereo unspecified) | -9.88% |
| O=C(N1CCCCC1)N1CCCC(c2ncncc2-c2ccncc2)C1 (stereo unspecified) | -32.1% |
| CCCC(=O)N1CCC(c2nc(O)c3c(n2)CCN(C2CCCC2)C3)C1 (stereo unspecified) | 9.34% |
| CC(=O)N1CCCC1c1cccc(Oc2ccccc2F)n1 (stereo unspecified) | -2.53% |
| O=C(c1cnccn1)N1CCC(Cc2cnc3[nH]ccc3c2)CC1 | -18.6% |
| CN1CCN(C2CCN(CC(O)c3ccccc3F)CC2)C1=O (stereo unspecified) | -0.275% |
| CC(c1nc(C2CC2)no1)N1CCc2c(ncn2C2CC2)C1 (stereo unspecified) | -2.52% |
| CC(C)CN1CCC(NC(=O)NCCC(=O)NCc2ccccc2)CC1 | 1.64% |
| NC(=O)C1CCN(C(=O)NCc2ccccc2Cn2ccnc2)CC1 | -0.302% |
| CC(C)CN(Cc1nnc(-c2ccco2)o1)CC(C)C | 0.0773% |
| COc1ccc(CNC(=O)N2CCOCC2C2CC2)c(C)c1 (stereo unspecified) | 4.54% |
| Cc1cc(CN2CCN(C(C)c3nc(C(C)C)no3)CC2)no1 (stereo unspecified) | 3.29% |
| CC(=O)NCCc1ccc(S(=O)(=O)N(C)C(C)C(C)(C)C)s1 (stereo unspecified) | -3.58% |
| CC(=O)N1CCN(CCNS(=O)(=O)c2cc(F)ccc2C)CC1 | 5.42% |
| CC(C)c1nnc2n1CC(CNCc1ccc3c(c1)OCCO3)CC2 (stereo unspecified) | -5.92% |
| O=S(=O)(NCCCN1CC=CC1)c1cncc(Cl)c1 | -6.38% |
| CSc1ccc(NCc2csc(CS(C)(=O)=O)n2)cc1F | -9.99% |

| Structure (SMILES) | cytotoxicity at 10 µM |
| --- | --- |
| Cn1nnc2cc(C(=O)NS(=O)(=O)c3ccc(F)cc3)ccc21 | 5.46% |
| O=C(c1ccc(N2CCCC2)nc1)N1CCCC(c2nccs2)C1 (stereo unspecified) | 15.4% |
| COCCNC(C)c1ccc(-c2cccnc2)cc1 (stereo unspecified) | 2.7% |
| COCCN1CCN(CC(O)c2ccc(C(F)(F)F)cc2)CC1 (stereo unspecified) | -10.7% |
| COc1ccccc1N1CCC(CNS(=O)(=O)c2c(C)nn(C)c2C)C1 (stereo unspecified) | -21.8% |
| CC(=O)NCCC(=O)NC1(c2ccc(Cl)c(Cl)c2)CC1 | 7.49% |
| CSC(C)(C)CNC(=O)NCc1cccc(-n2ccnc2)c1 | 32.9% |
| N#Cc1ccc(CNC(=O)NCCC(=O)NC2CCCC2)c(F)c1 | 3.79% |
| O=C(C1CCCc2[nH]ncc21)N1CCCC1 (stereo unspecified) | 8.53% |
| CCc1nc(CN(C)CC2CCN(CCO)CC2)no1 | -9.68% |
| Cc1noc(C(C)N2CCN(CCC(=O)N3CCCCC3)CC2)n1 (stereo unspecified) | -9.24% |
| CC[C@@H](C)[C@@H](N)C(=O)Nc1cccc(-c2cnc(N)nc2)c1 | 0.942% |
| CN(C)CCn1ccnc1C1CCCN(c2ncc(Cl)cc2F)C1 (stereo unspecified) | -1.75% |
| O=C(O)[C@H]1C[C@@H](C(=O)NCc2ccncc2)CN(Cc2ccccc2)C1 | -138% |
| COc1cccc(Cn2c(C)c(C)oc2=O)c1OC | -2.34% |
| Cc1cnc(C(=O)N2CC(=O)N(c3ccccc3Cl)CC2C)cn1 (stereo unspecified) | -8.23% |
| CN(C)CCCn1ccnc1C1CCCN(c2ncc(Cl)cc2F)C1 (stereo unspecified) | -7.43% |
| COc1cccc2c(=O)n(Cc3ccnc(C)c3)cnc12 | -0.0198% |
| Cc1ccccc1C(=O)NC[C@@H]1CCN(C(=O)c2cccn2C)C[C@H]1O | -45.3% |
| CN1CCCC(CCC(=O)NCCCn2ncc3ccccc32)C1 (stereo unspecified) | 2.39% |
| CCNC(=O)[C@@H]1C[C@H](N)CN1C(=O)c1cccc(CCC(C)(C)O)c1 | 4.61% |
| CCC[C@@H]1CN(Cc2ccccc2C#N)C[C@H]1NC(C)=O | -3.92% |
| CC(C(=O)O)N1CC2(CCC1=O)CCN(CCc1ccccc1)CC2 (stereo unspecified) | -0.503% |

| Structure (SMILES) | cytotoxicity at 10 µM |
| --- | --- |
| Cc1cc2ccccc2n1CCC(=O)N1CCCC1Cn1cccn1 (stereo unspecified) | 2.15% |
| Cc1[nH]c2c(F)cccc2c1CC(=O)NC1CCCCNC1=O (stereo unspecified) | 19.1% |
| Cc1ccccc1CC(=O)N1CCc2c(ncnc2N2CCOCC2)C1 | -3.39% |
| COCCN(C)C[C@@H]1CN(Cc2ccnc3ccccc23)C[C@@H]1CO | -6.33% |
| CNC(=O)c1nc(CN2CCOC(CCCC(C)C)C2)no1 (stereo unspecified) | -2.25% |
| CC(C)n1ccnc1C1CCN(C(=O)C2COc3ccccc3O2)CC1 (stereo unspecified) | -8.28% |
| COc1ccc2c(c1)OCC(CNC(=O)c1ccc(=O)n(C)c1)C2 (stereo unspecified) | -11.2% |
| Cc1nn(C)cc1-c1cc(C(F)(F)F)n(CCCN)n1 | -6.25% |
| CC(C)(C)c1nc(CN2CCCN(Cc3cccs3)CC2)no1 | 6% |
| O=C(NCCn1nc2ccccn2c1=O)c1scnc1Cl | -13.9% |
| Cc1nc(C2CCCN2C(=O)c2cc3c(s2)CCC3)no1 (stereo unspecified) | -6.82% |
| CC(NC(=O)N1CCC(n2cncn2)CC1)c1ccc(F)cc1 (stereo unspecified) | -3.66% |
| c1ncn(CC2CN(Cc3ccc4c(c3)OCCO4)CCO2)n1 (stereo unspecified) | -0.282% |
| CS(=O)(=O)c1ccc(CNC(=O)N2CCC(CO)CC2)cc1 | -11.6% |
| Cc1cnn(CC2CCCN2Cc2noc(CC(C)C)n2)c1 (stereo unspecified) | -5.04% |
| Cc1ccccc1CC(C)NC(=O)Nc1cnn(CC(N)=O)c1 (stereo unspecified) | -11.5% |
| Cc1nn(C)c(N(C)C)c1CNCc1ccnc(N2CCOCC2)c1 | -13% |
| O=C(c1cc(Cl)ccc1F)N1CCCC1Cn1cccn1 (stereo unspecified) | 8.36% |
| COc1cccc(OCC(=O)NS(=O)(=O)c2ccc(Br)s2)c1 | -16.1% |
| Cc1cnn(CCNCC(=O)NCC2(c3ccccc3)CC2)c1 | 5.58% |
| CN(C)c1cc(C(=O)N2CCCCC2Cn2cccn2)ccn1 (stereo unspecified) | -23% |
| COc1ccc(OC)c(C(=O)N(C)Cc2ncc(C)c(OC)c2C)c1 | -4.3% |
| Cc1nc2ccccc2nc1CN1CCCC1Cn1cccn1 (stereo unspecified) | -31.4% |

| Structure (SMILES) | cytotoxicity at 10 µM |
| --- | --- |
| CS(=O)(=O)c1ccc(CNC(=O)NCC2CCOC2)cc1 (stereo unspecified) | -9.22% |
| O=C(C1CCCC1)N1CCN(Cc2nc(-c3ccco3)no2)CC1 | -7.84% |
| COc1ccc(CNCC(C)Oc2ccccn2)cc1Cl (stereo unspecified) | 7.36% |
| CC(C)N(C)Cc1cnc2n1CCN(Cc1ccc(F)cc1)C2 | 1.44% |
| CN1CC(=O)N(c2ccccc2)CC12CCN(C(=O)c1cccs1)C2 (stereo unspecified) | -79.3% |
| Cn1cc(C[C@H]2[C@H](N3CCOCC3)CCN2C(=O)c2ccco2)cn1 | 2.44% |
| Cn1cc(CN2CC[C@H](O)[C@@H]2Cc2ccccc2)cn1 | -73% |
| CCN1CC[C@@]2(C(=O)N3CCOCC3)CCN(S(=O)(=O)CC)CC[C@@H]12 | 8.92% |
| Cc1noc(C)c1CN1CC[C@H]2OCC[C@@]2(C(=O)NC2CCCC2)C1 | -75.7% |
| Cc1ccoc1C(=O)N1CCn2nnc(COc3cccnc3)c2C1 | -82.5% |
| c1cc(CN2CCCC23CCCN(Cc2ccoc2)C3)ccn1 (stereo unspecified) | 2.25% |
| Cc1csc2nc3n(c(=O)c12)CCN(Cc1c[nH]cn1)CC3 | -18.8% |
| Cn1cc(CN2CCOCC3(C2)CN(c2ccccc2)C(=O)CO3)cn1 (stereo unspecified) | 0.436% |
| Cc1nn(C)c(C)c1S(=O)(=O)N1CC[C@H]2O[C@@H](C)C[C@H]2C1 | 2.79% |
| C[C@H](N)Cn1nc(-c2cccs2)oc1=O | -1.94% |
| CN(C)C(=O)CN1CCC2(CC1)COc1ccccc1S(=O)(=O)N(C)C2 | -0.259% |
| CN(C)C(=O)CN1C(=O)CCC12CCN(Cc1ccc(F)cc1)CC2 | 7.8% |
| c1nc2c(c(NC3CCC3)n1)CCNCC2 | -1.28% |
| NC(=O)c1cccc(CNCC=Cc2ccccc2)c1 | 5.62% |
